Compounds with a hit are over-represented: about 6.1% of the library has one in this group of screens.
hDAT+cocaine = changed human dopamine transporter uptake under cocaine IC80. LLC-PK1 hDAT cells, [14C]-dopamine uptake with cocaine IC80; actives deviate in either direction. 1.3% of 110,000 active. B-score at 10 µM. AID 449768. Q01959;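 active = Z score or B-score, a plate-position-corrected score, falls beyond the plate's 99.7% confidence bounds, in either direction; inactive = both scores lie inside the 99.7% bounds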;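 note: scored against the spread of the other compound wells on the same plate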
Target sequence (Q01959 whole entry, looked up): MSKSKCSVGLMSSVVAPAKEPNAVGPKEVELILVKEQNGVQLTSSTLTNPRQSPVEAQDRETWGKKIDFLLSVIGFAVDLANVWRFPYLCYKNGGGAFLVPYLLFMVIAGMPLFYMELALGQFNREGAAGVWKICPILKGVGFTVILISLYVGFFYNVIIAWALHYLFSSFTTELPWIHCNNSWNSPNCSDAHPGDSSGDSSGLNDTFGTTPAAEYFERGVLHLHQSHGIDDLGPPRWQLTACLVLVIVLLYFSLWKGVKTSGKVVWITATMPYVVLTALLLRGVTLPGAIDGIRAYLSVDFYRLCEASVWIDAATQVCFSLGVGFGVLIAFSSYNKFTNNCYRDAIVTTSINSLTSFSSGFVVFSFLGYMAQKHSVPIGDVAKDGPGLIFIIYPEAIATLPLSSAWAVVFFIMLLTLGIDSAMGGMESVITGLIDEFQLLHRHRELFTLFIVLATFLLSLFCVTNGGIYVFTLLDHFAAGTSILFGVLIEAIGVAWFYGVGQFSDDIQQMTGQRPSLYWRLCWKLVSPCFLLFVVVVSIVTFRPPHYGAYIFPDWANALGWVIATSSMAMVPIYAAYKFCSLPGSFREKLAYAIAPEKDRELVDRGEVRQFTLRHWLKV
Yeast growth inh = reduces growth of yeast BB579 in restrictive medium. S. cerevisiae BB579 growth, OD615, 48 h. inhibition, % at 10 µM. 0.51% of 140,000 active. AID 804;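 active = inhibition above a set limit, 3 SD over the mean compound inhibition, cut at about 44% in these data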
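System: Saccharomyces cerevisiae DeaD strain BB579, replicative lifespan model yeast | Buffer or medium: Restrictive glucose-based CSMM-D medium | Times: 4 h preincubation and 48 h exposure at 30 °C | Detection: OD615 turbidity measurement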
Measles CPE = protection of cells from measles virus | Measles virus-infected cells, CPE protection, absorbance | protection (pct of control), % at 4 µM | 1.5% of 140,000 active | AID 841; in the data active = protection mostly above about 24%, no sharp cut-off; inactive = mostly below about 26%
Yeast lifespan up = extends the lifespan of yeast. S. cerevisiae growth with nicotinamide, OD615; deaD strain in restrictive glucose medium. inhibition of the nicotinamide effect, % at 10 µM. 0.68% of 130,000 active;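 active = inhibition above a set limit, placed 3 SD over the median of all compounds, cut at about 26% in these data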;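 note: 0% = nicotinamide-treated wells and 100% = cells grown without nicotinamide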
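Buffer or medium: CSMM-D glucose medium, restrictive; test system: modified budding yeast, DeaD strain; compound: single dose 10 µM compound, 0.25% DMSO; schedule: culture preincubation 4 h, compound exposure 48 h, both 30 °C; detection: optical density (absorbance) at 615 nm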
WT yeast gro inh = growth inhibition of WT yeast, mitochondrial fusion screen; mitochondrial fusion phenotypic screen, WT strain; inhibition, % at 10 µM; AID 1362; 2.1% of 190,000 active; in the data active = inhibition above about 58%; tested in S. cerevisiae
RAM network inh = blocks the yeast RAM network | S. cerevisiae dse1pr::URA3 reporter, 5-FOA growth OD615, 2 d; analog-sensitive cbk1-as2 kinase mutant strain | 1.8% of 190,000 active | inhibition, % at 50 µM;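 active = inhibition above a set limit, 3 SD over mean compound inhibition, cut at about 8.4% in these data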;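 note: 0% = DMSO-only wells with no growth and 100% = 10 µM 1-NA-PP1 full growth; inhibition rescues growth on 5-FOA so higher OD means more RAM inhibition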
An asterisk follows results filed as active; / = not tested or not shown.

SMILES	hDAT+cocaine	Yeast growth inh	Measles CPE	Yeast lifespan up	WT yeast gro inh	RAM network inh
CCOC(=O)c1c(-c2ccc(OC)cc2)csc1/N=C/C1=C(O)CCCC1=O	/	-21	6	-4	60*	6
COc1ccc(/C=N/NC(=O)c2nc(-c3ccccc3)cc(-c3ccccc3)n2)cc1OC	2.6	-17	5	-2	9	10*
CC1C/C(=C/c2ccncc2)C(=O)/C(=C/c2ccncc2)C1 (stereo not given)	/	/	/	/	77*	0
COc1cc(OC)c(C2=NOC(C(=O)Nc3ccc4c(c3)OCO4)C2)cc1Cl (stereo not given)	/	/	/	/	17	1
CCCC(=O)N1CCN(c2ccc(NC(=S)NC(=O)c3cccc(C)c3)cc2)CC1	/	/	/	/	32	4
CC1Cc2ccccc2N1C(=O)CSc1nnnn1Cc1ccccc1 (stereo not given)	0.87	-23	4	3	19	8.7*
COc1ccc(C2=NOC(CNC(N)=S)C2)cc1 (stereo not given)	/	/	/	/	16	2
CCOC(=O)c1c(NCC2CCCO2)c2ccccc2[nH]c1=O (stereo not given)	0.91	-16	4	-2	-6	1
Cc1noc(C)c1COc1cccc(C(=O)OCCOc2ccc(F)cc2)c1	-0.099	-17	4	-8	24	8.7*
COC(=O)c1nnn(CC(=O)NC(=O)Nc2ccccc2)c1C(=O)OC	/	-73	13	5	-10	0
Cc1ccc2nc(N(CCCN(C)C)C(=O)c3ccc(S(=O)(=O)N(C)C)cc3)sc2c1	/	-39	7	2	-9	-1
Cc1ccc(OCC(=O)NNC(=S)NC(=O)C(C)(C)C)c(Br)c1	/	/	/	/	84*	3
CSc1sc(C(=O)O)c2c1C(=O)CC(C)(C)C2	0.37	/	/	/	/	/
O=C(CSc1nnc(-c2ccccc2F)n1CCc1ccccc1)Nc1ccc2[nH]c(=O)[nH]c2c1	/	-13	4	-2	15	9.0*
O=C(c1ccc(COc2c(F)c(F)cc(F)c2F)o1)N1CCN(c2ccccc2)CC1	0.013	-18	15	/	3	11*
O=C(O)c1cccc(CSc2nc(-c3ccc(Cl)cc3)cc(C(F)(F)F)n2)c1	3*	-38	2	-10	23	4
CC1(C)CC(=O)C2=C(C1)Nc1ccccc1NC2c1ccc2c(c1)OCO2 (stereo not given)	-0.35	-25	41*	-2	-18	1
Cc1cc(C)cc(NC(=S)NC2CC3CCC(C2)N3Cc2ccco2)c1 (stereo not given)	/	-54	1	-8	79*	-1
COc1ccc(C2CC(c3ccccc3OC(C)=O)=NN2C(=O)/C=C/c2ccccc2)cc1OC (stereo not given)	/	-40	24	2	10	8.5*
COc1ccc(C(=O)C(CN2CCOCC2)c2ccccc2)cc1F (stereo not given)	-0.56	-42	22	79*	61*	2
CN1C(=O)c2ccccc2Sc2ccc(NC(=O)N3CCCC3)cc21	0.52	-43	6	15	79*	6
CSCCC(NS(=O)(=O)c1ccc(Cl)cc1)C(=O)OCc1cccc(Cl)c1 (stereo not given)	/	-32	9	19	41	8.5*
Cc1ccccc1NC(=O)/C(C#N)=C/c1ccsc1	/	-13	11	-7	7	3
COCCN(C(=S)Nc1c(C)cc(C)cc1C)C(C)c1cccs1 (stereo not given)	/	/	/	/	65*	2
O=C1CC(=O)N2N=C(c3ccc([N+](=O)[O-])cc3)SC2=N1	/	-19	12	-4	-10	1
CC(=O)Nc1ccc(NC(=O)c2ccccc2S(=O)(=O)c2ccc([N+](=O)[O-])cc2)cc1	/	/	/	/	8	1
Cc1ccc(Cn2ccc(NC(=O)c3nc4ncccn4n3)n2)cc1	0.046	2	39*	-12	-10	3
CCC(C)(C)NC(=O)C(c1ccccn1)N(C(=O)c1csnn1)c1ccc(C)cc1 (stereo not given)	/	/	/	/	-17	0
O=C1C2C3c4ccccc4C(c4ccccc43)C2C(=O)N1Cc1ccccn1 (stereo not given)	/	/	/	/	9	0

Source: PubChem (several laboratories)
